{"data": "Published values of several laboratories", "cell line": "MCF-10A", "effect on": "cell growth or viability", "note": "Lines come from different studies, so protocols differ."}
{"Compound": "CCCc1ccc(-c2cnc3c(n2)CCCC3)cc1", "conditions": "48 h", "IC50 [µM]": "> 50"}
{"Compound": "CC(C)[C@H](NC(=O)c1cc(Cl)ccc1OCCNC(=O)OC(C)(C)C)C(=O)Nc1ccc([N+](=O)[O-])cc1Cl", "test": "MTT", "conditions": "72 h", "IC50 [µM]": "> 60"}
{"Compound": "O=C(/C=C/c1ccccc1)c1ccccc1", "test": "resazurin", "conditions": "72 h", "IC50 [µM]": 3.15}
{"Compound": "COc1ccc(-c2cnc3c(n2)CCCC3)cc1C#N", "conditions": "48 h", "IC50 [µM]": "> 50"}
{"Compound": "COc1cccc2c1C(=O)c1c(O)c3c(c(O)c1C2=O)C[C@@](O)(C(=O)CO)C[C@@H]3O[C@H]1C[C@H](N)[C@H](O)[C@H](C)O1", "test": "resazurin", "conditions": "72 h", "IC50 [µM]": 0.037}
{"Compound": "CCCOc1cccc(-c2cnc3c(n2)CCCC3)c1", "conditions": "48 h", "IC50 [µM]": "> 50"}
{"Compound": "O=C(NC(=S)NCCNC(=S)NC(=O)c1ccc2ccccc2c1)c1ccc2ccccc2c1", "conditions": "48 h", "IC50 [µM]": 86.1}
{"Compound": "CC(C)C(=O)Nc1ccc([N+](=O)[O-])c(C(F)(F)F)c1", "test": "CCK-8", "conditions": "48 h", "IC50 [µM]": 21.4}
{"Compound": "COc1cccc2c1C(=O)c1c(O)c3c(c(O)c1C2=O)C[C@@](O)(C(=O)CO)C[C@@H]3O[C@H]1C[C@H](N)[C@H](O)[C@H](C)O1", "conditions": "48 h", "IC50 [µM]": 77}
{"Compound": "C[C@](C#N)(COc1cc(C#N)ccc1C(F)(F)F)NC(=O)c1ccc(SC(F)(F)F)cc1", "conditions": "48 h", "IC50 [µM]": "~32.8"}
{"Compound": "C[C@H]1O[C@@H](n2cc(F)c(=O)[nH]c2=O)[C@H](O)[C@@H]1O", "test": "CCK-8", "conditions": "48 h", "IC50 [µM]": 8.51}
{"Compound": "Cc1cc2ncc(-c3ccccc3)nc2cc1C", "conditions": "48 h", "IC50 [µM]": "> 50"}
{"Compound": "CCN(CC)CCNC(=O)c1c(C)[nH]c(/C=C2\\C(=O)Nc3ccc(F)cc32)c1C", "conditions": "72 h", "IC50 [µM]": 4.07}
{"Compound": "c1ccc2cc(-c3nnc(NC4CCCCC4)[nH]3)ccc2c1", "conditions": "48 h", "IC50 [µM]": 86.6}
